Log virus titer change data for four compounds are collected here from PubChem BioAssay AID504830 (Southern Research Specialized Biocontainment Screening …, 2011).

Molecules are shown by their SMILES.

This assay has as its system HEp-2 cells, RSV plaque reduction, virus titer. As to the kind of experiment: RSV titer reduction by inhibitors, cell-based, plaque reduction (AID 504830). The conditions noted are these: at 25 µM; hits give low values. The method, boiled down: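 Material: RSV Long-infected HEp-2 cells | Measured by: HEp-2 plaque titration, 1% Avicel overlay, six days, neutral red stain | Incubation: 2 h infection, then 48 h compound exposure at 37 °C | Doses: Compound added after virus wash, 0.5% DMSO final | Reagent: RSV Long, MOI 0.1, 2 h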
For the compound `COc1ccc(C)c(NC(=O)[C@@H]2CCCN2S(=O)(=O)c2cccc3cccnc23)c1`, the log virus titer change was -1.
As for `Cc1ccc(NC(=O)[C@@H]2CCCN2S(=O)(=O)c2cccc3cccnc23)c(C)c1`, the figure is -1; as for `Cc1ccc(C)c(NC(=O)[C@@H]2CCCN2S(=O)(=O)c2cccc3cccnc23)c1`, -2; as for `Cc1ccc(NC(=O)C2CCCN2S(=O)(=O)c2cccc3cccnc23)c(C)c1` (centres undefined), -2.1.
